What was measured:
B16-F10 [1] = assay: Inhibition of melanin production in mouse B16F10 cells at 100 uM after 2 days; type: functional; settings: B16-F10, 48 h
In short: (§1)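 Extracellular melanin release: B16 murine melanoma cells seeded at 1×10^5 per well overnight, then alpha-MSH added with or without compound in phenol red-free DMEM for 2 d. Melanin in the medium quantified by absorbance at 405 nm. Cells were maintained in DMEM with 10% heat-inactivated FBS and 1% penicillin-streptomycin at 37 °C, 5% CO2.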

[2] = Cytotoxicity against mouse B16F10 cells assessed as cell viability after 24 hrs by MTT assay; type: cell-based, B16-F10; set-up: concentration or dose not given beside the values
In short: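 B16 murine melanoma cells (DMEM, 10% heat-inactivated FBS, 1% penicillin-streptomycin, 5% CO2, 37 °C) exposed to compounds or no compound for 24 h. MTT (5 mg/ml in PBS) added, 3 h at 37 °C, formazan dissolved in DMSO, absorbance read at 570 nm.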

B16-F10 [3] = assay: Inhibition of melanin production in mouse B16F10 cells at 500 uM after 2 days; type: functional; settings: B16-F10, 48 h; in short: as §1

C/C=C(\C)C(=O)O[C@H]1Cc2cc3ccc(=O)oc3cc2OC1(C)C [DECURSINOL TIGLATE]
inhibition at 100 µM (B16-F10 [1]): 71.5%
cytotoxicity (% decrease in viability) at 24 h [2]: 16.4%

C=CCCC(=O)O[C@H]1Cc2cc3ccc(=O)oc3cc2OC1(C)C
inhibition at 100 µM (B16-F10 [1]): 36.4%
cytotoxicity (% decrease in viability) at 24 h [2]: -0.4%

C=CCC(=O)O[C@H]1Cc2cc3ccc(=O)oc3cc2OC1(C)C
inhibition at 100 µM (B16-F10 [1]): -8.1%
cytotoxicity (% decrease in viability) at 24 h [2]: 0.6%

C/C=C(/C)C(=O)O[C@H]1Cc2cc3ccc(=O)oc3cc2OC1(C)C [DECURSINOL ANGELATE]
inhibition at 100 µM (B16-F10 [1]): 74.5%
cytotoxicity (% decrease in viability) at 24 h [2]: -2.4%

CC1(C)Oc2cc3oc(=O)ccc3cc2C[C@@H]1OC(=O)/C=C/c1cccc(O)c1
inhibition at 100 µM (B16-F10 [1]): 73.8%
cytotoxicity (% decrease in viability) at 24 h [2]: 47.9%

CC1(C)Oc2cc3oc(=O)ccc3cc2C[C@@H]1O [DECURSINOL]
inhibition at 100 µM (B16-F10 [1]): 12.2%
cytotoxicity (% decrease in viability) at 24 h [2]: 1.4%

CC1(C)Oc2cc3oc(=O)ccc3cc2C[C@@H]1OC(=O)/C=C/c1ccc(O)cc1
inhibition at 100 µM (B16-F10 [1]): 66.4%
cytotoxicity (% decrease in viability) at 24 h [2]: 65.8%

CC1(C)Oc2cc3oc(=O)ccc3cc2C[C@@H]1OC(=O)/C=C/c1cc(O)c(O)c(O)c1
inhibition at 100 µM (B16-F10 [1]): 59.2%
cytotoxicity (% decrease in viability) at 24 h [2]: 42.9%

OC[C@H]1O[C@@H](Oc2ccc(O)cc2)[C@H](O)[C@@H](O)[C@@H]1O [ARBUTIN]
inhibition at 500 µM (B16-F10 [3]): 41%
cytotoxicity (% decrease in viability) at 24 h [2]: -6.2%

C=C(C)C(=O)O[C@H]1Cc2cc3ccc(=O)oc3cc2OC1(C)C
inhibition at 100 µM (B16-F10 [1]): 58.1%
cytotoxicity (% decrease in viability) at 24 h [2]: 58.4%

CC1(C)Oc2cc3oc(=O)ccc3cc2C[C@@H]1OC(=O)CCc1ccccc1
inhibition at 100 µM (B16-F10 [1]): 62.8%
cytotoxicity (% decrease in viability) at 24 h [2]: -0.6%

CC1(C)Oc2cc3oc(=O)ccc3cc2C[C@@H]1OC(=O)/C=C/c1ccccc1 [DIHYDROPYRANOCOUMARIN D2]
inhibition at 100 µM (B16-F10 [1]): 72.1%
cytotoxicity (% decrease in viability) at 24 h [2]: 0.8%

CC(=O)Oc1ccc(/C=C/C(=O)O[C@H]2Cc3cc4ccc(=O)oc4cc3OC2(C)C)cc1OC(C)=O
inhibition at 100 µM (B16-F10 [1]): 30.7%
cytotoxicity (% decrease in viability) at 24 h [2]: 49.4%

COc1ccccc1/C=C/C(=O)O[C@H]1Cc2cc3ccc(=O)oc3cc2OC1(C)C
inhibition at 100 µM (B16-F10 [1]): 63.7%
cytotoxicity (% decrease in viability) at 24 h [2]: -5.1%

CC(=O)Oc1ccc(/C=C/C(=O)O[C@H]2Cc3cc4ccc(=O)oc4cc3OC2(C)C)cc1
inhibition at 100 µM (B16-F10 [1]): 76.1%
cytotoxicity (% decrease in viability) at 24 h [2]: 58%

CCCCC(=O)O[C@H]1Cc2cc3ccc(=O)oc3cc2OC1(C)C
inhibition at 100 µM (B16-F10 [1]): 76.5%
cytotoxicity (% decrease in viability) at 24 h [2]: 10.4%

CC1(C)Oc2cc3oc(=O)ccc3cc2C[C@@H]1OC(=O)/C=C/c1cccnc1
inhibition at 100 µM (B16-F10 [1]): 53.5%
cytotoxicity (% decrease in viability) at 24 h [2]: 5%

COc1cccc(/C=C/C(=O)O[C@H]2Cc3cc4ccc(=O)oc4cc3OC2(C)C)c1
inhibition at 100 µM (B16-F10 [1]): 37.9%
cytotoxicity (% decrease in viability) at 24 h [2]: 14.5%

CC1(C)Oc2cc3oc(=O)ccc3cc2C[C@@H]1OC(=O)/C=C/c1ccccc1O
inhibition at 100 µM (B16-F10 [1]): 76.8%
cytotoxicity (% decrease in viability) at 24 h [2]: 74.2%

CC1(C)Oc2cc3oc(=O)ccc3cc2C[C@@H]1OC(=O)/C=C/c1ccco1
inhibition at 100 µM (B16-F10 [1]): 33%
cytotoxicity (% decrease in viability) at 24 h [2]: -1.4%

CC1(C)Oc2cc3oc(=O)ccc3cc2C[C@@H]1OC(=O)/C=C/c1cccs1
inhibition at 100 µM (B16-F10 [1]): 71.6%
cytotoxicity (% decrease in viability) at 24 h [2]: -15.4%

COc1ccc(/C=C/C(=O)O[C@H]2Cc3cc4ccc(=O)oc4cc3OC2(C)C)cc1
inhibition at 100 µM (B16-F10 [1]): 40.3%
cytotoxicity (% decrease in viability) at 24 h [2]: -3.5%

COc1ccccc1CCC(=O)O[C@H]1Cc2cc3ccc(=O)oc3cc2OC1(C)C
inhibition at 100 µM (B16-F10 [1]): 68.9%
cytotoxicity (% decrease in viability) at 24 h [2]: 6.1%

COc1cc(/C=C/C(=O)O[C@H]2Cc3cc4ccc(=O)oc4cc3OC2(C)C)cc(OC)c1OC
inhibition at 100 µM (B16-F10 [1]): 18.8%
cytotoxicity (% decrease in viability) at 24 h [2]: 4.1%

COc1ccc(/C=C/C(=O)O[C@H]2Cc3cc4ccc(=O)oc4cc3OC2(C)C)cc1OC
inhibition at 100 µM (B16-F10 [1]): 42.4%
cytotoxicity (% decrease in viability) at 24 h [2]: -1.4%

CC(=O)Oc1cc(/C=C/C(=O)O[C@H]2Cc3cc4ccc(=O)oc4cc3OC2(C)C)cc(OC(C)=O)c1OC(C)=O
inhibition at 100 µM (B16-F10 [1]): 35.4%
cytotoxicity (% decrease in viability) at 24 h [2]: 54.8%

CCCCCCCCCC(=O)O[C@H]1Cc2cc3ccc(=O)oc3cc2OC1(C)C
inhibition at 100 µM (B16-F10 [1]): 79.3%
cytotoxicity (% decrease in viability) at 24 h [2]: 28.2%

CC(=O)Oc1ccccc1/C=C/C(=O)O[C@H]1Cc2cc3ccc(=O)oc3cc2OC1(C)C
inhibition at 100 µM (B16-F10 [1]): 65.9%
cytotoxicity (% decrease in viability) at 24 h [2]: 63.1%

CC(C)=CC(=O)O[C@H]1Cc2cc3ccc(=O)oc3cc2OC1(C)C [DECURSIN]
inhibition at 100 µM (B16-F10 [1]): 71%
cytotoxicity (% decrease in viability) at 24 h [2]: -9.7%

CC/C=C/C(=O)O[C@H]1Cc2cc3ccc(=O)oc3cc2OC1(C)C
inhibition at 100 µM (B16-F10 [1]): 79.4%
cytotoxicity (% decrease in viability) at 24 h [2]: 39.5%

CC1(C)Oc2cc3oc(=O)ccc3cc2C[C@@H]1OC/C=C/c1ccccc1 [PROGERININ]
inhibition at 100 µM (B16-F10 [1]): 33.8%
cytotoxicity (% decrease in viability) at 24 h [2]: -12.5%

CC(=O)Oc1cccc(/C=C/C(=O)O[C@H]2Cc3cc4ccc(=O)oc4cc3OC2(C)C)c1
inhibition at 100 µM (B16-F10 [1]): 80.7%
cytotoxicity (% decrease in viability) at 24 h [2]: 31.4%

CC(=O)O[C@H]1Cc2cc3ccc(=O)oc3cc2OC1(C)C
inhibition at 100 µM (B16-F10 [1]): -5.7%
cytotoxicity (% decrease in viability) at 24 h [2]: 3.7%

CC1(C)Oc2cc3oc(=O)ccc3cc2C[C@@H]1OC(=O)/C=C/c1ccc(O)c(O)c1
inhibition at 100 µM (B16-F10 [1]): 43.5%
cytotoxicity (% decrease in viability) at 24 h [2]: 67.6%
